Experimental data from ChEMBL document CHEMBL1133641, “A new class of potential chloroquine-resistance reversal agents for Plasmodia: syntheses and biological evaluation of 1-(3'-diethylaminopropyl)-3-(substituted phenylmethylene)pyrrolidines” (2000).
The source made the active and inactive calls. No cut-off for these calls is given here.

Columns and labels:
[1] = test system: Plasmodium yoelii nigeriensis; assay: Inhibition of heme oxygenase in Plasmodium yoelii nigeriensis isolated from infected mice (Mus musculus) (oral); NI denotes no inhibition; type: functional, organism-based
In short: (§1)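 Swiss albino mice carried P. yoelii nigeriensis tolerant to CQ up to 120 mg/kg. They received compound orally at 15 mg/kg body wt for 5 days. Parasites were then isolated from blood by density gradient centrifugation and saponin lysis, and enzyme inhibition was measured as percent inhibition.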

[2] = organism: Mus musculus; assay: In Vitro inhibition of Heme Oxygenase in Plasmodium yoelii (host) at concentration 10 uM; type: functional
In short: (§2)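 Heme oxygenase activity was measured as bilirubin formation in a post-mitochondrial fraction. The parasite enzyme came from cell-free P. yoelii, isolated from infected blood by density gradient centrifugation and saponin lysis. The host enzyme came from infected liver. Compounds were tested at 10–100 µM and preincubated for 10 min before the reaction was started.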

[3] = target: T1, Glutathione S-transferase (Plasmodium yoelii yoelii) (UniProt Q7REH6); assay: Inhibition of Glutathione S-transferase in Plasmodium yoelii nigeriensis isolated from infected mice (Mus musculus) (oral); NI denotes nil inhibition; in short: as §1
T1 sequence (whole entry): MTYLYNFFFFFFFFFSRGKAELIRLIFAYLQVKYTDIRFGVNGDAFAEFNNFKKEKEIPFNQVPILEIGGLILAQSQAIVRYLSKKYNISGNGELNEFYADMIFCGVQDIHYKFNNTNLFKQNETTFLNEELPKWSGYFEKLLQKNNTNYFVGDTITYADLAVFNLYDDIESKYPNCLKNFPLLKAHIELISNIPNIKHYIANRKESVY

[4] = test system: Plasmodium yoelii nigeriensis; assay: In Vitro inhibition of Heme Oxygenase in Cell-free parasite Plasmodium yoelii at concentration 10 uM; type: functional; in short: as §2
[5] = test system: Plasmodium yoelii nigeriensis; assay: In Vitro inhibition of Heme Oxygenase in Cell-free parasite Plasmodium yoelii at concentration 100 uM; type: functional; in short: as §2
[6] = test system: Plasmodium yoelii nigeriensis; assay: In Vitro inhibition of Heme Oxygenase in Cell-free parasite Plasmodium yoelii at concentration 50 uM; type: functional; in short: as §2
[7] = organism: Mus musculus; assay: In Vitro inhibition of Heme Oxygenase in Plasmodium yoelii (host) at concentration 100 uM; type: functional
In short: (§3)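 In vitro heme oxygenase, cell-free: post-mitochondrial fractions of P. yoelii parasites and of infected host liver. Test compounds at 10-100 µM were preincubated 10 min in the assay system before the enzyme reaction started. Activity was followed as bilirubin formation and expressed as % inhibition.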

[8] = organism: Mus musculus; assay: In Vitro inhibition of Heme Oxygenase in Plasmodium yoelii (host) at concentration 50 uM; type: functional; in short: as §3
[9] = test system: Plasmodium berghei; assay: In vivo antimalarial activity as parasitemia at day 10 in chloroquine-resistant Plasmodium berghei infected Mastomys coucha at 10 mg/kg; range 15-17%; type: functional
[10] = test system: Plasmodium yoelii; assay: In vivo antimalarial activity as MST of 1 week in chloroquine-resistant Plasmodium yoelii nigeriensis infected Swiss Albino mice (Mus musculus) at 15 mg/kg; type: functional
[11] = test system: Plasmodium berghei; assay: In vivo antimalarial activity as parasitemia at day 10 in chloroquine-resistant Plasmodium berghei infected Mastomys coucha; range 20-22%; type: functional
[12] = test system: Plasmodium berghei; assay: Hemozoin formation in chloroquine-resistant Plasmodium berghei at 15 mg/kg for 10 days
[13] = test system: Plasmodium yoelii; assay: Heme content in chloroquine-sensitive Plasmodium yoelii; type: functional
[14] = test system: Plasmodium berghei; assay: Heme content in chloroquine-sensitive Plasmodium berghei; type: functional
[15] = test system: Plasmodium yoelii; assay: In vivo resistance reversal agent in chloroquine-resistant Plasmodium yoelii nigerienses infected Swiss Albino mice (Mus musculus). Parasitemia observed on day 6-10 of treatment in Group IV;range is 80-70%; type: functional
[16] = test system: Plasmodium yoelii; assay: Evaluated for the Heme oxygenase in chloroquine-sensitive Plasmodium yoelii; type: functional
[17] = test system: Plasmodium yoelii; assay: In vivo parasitaemia at day 17 in chloroquine-resistant Plasmodium yoelii nigeriensis infected Swiss Albino mice (Mus musculus); Not active; type: functional, organism-based
[18] = test system: Plasmodium berghei; assay: Heme content in chloroquine-resistant Plasmodium berghei; type: functional
[19] = test system: Plasmodium berghei; assay: (§4) In vivo pretreatment parasitemia in chloroquine-resistant Plasmodium berghei infected Mastomys coucha; range 4-5%; type: functional
[20] = test system: Plasmodium yoelii; assay: Evaluated for the Heme oxygenase in chloroquine-resistant Plasmodium yoelii which is treated with 15 mg/kg body weight of compound for 10 days;NA denotes no activity; type: functional, organism-based; design: dose 15 mg/kg
[21] = test system: Plasmodium yoelii nigeriensis; assay: Inhibition of heme oxygenase in Plasmodium yoelii nigeriensis isolated from infected mice (Mus musculus) (oral); type: functional; in short: as §1
[22] = test system: Plasmodium berghei; assay: In vivo resistance reversal after 1 month in chloroquine-resistant Plasmodium berghei infected Mastomys coucha at 15 mg/kg on day 10; No inhibition
[23] = test system: Plasmodium yoelii nigeriensis; assay: Hemozoin formation in chloroquine-resistant Plasmodium yoelii at 15 mg/kg for 10 days
[24] = test system: Plasmodium yoelii; assay: Heme content in chloroquine-resistant Plasmodium yoelii; type: functional
[25] = test system: Plasmodium berghei; assay: In vivo antimalarial activity as parasitemia at day 10 in chloroquine-resistant Plasmodium berghei infected Mastomys coucha at 15 mg/kg; range 20-22%; type: functional
[26] = test system: Plasmodium yoelii nigeriensis; assay: Hemozoin formation in chloroquine-sensitive Plasmodium yoelii
[27] = target: T1, Glutathione S-transferase (Plasmodium yoelii yoelii); assay: Inhibition of Glutathione S-transferase in Plasmodium yoelii nigeriensis isolated from infected mice (Mus musculus) (oral); type: functional; details: concentration not given here
In short: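 Mice infected with P. yoelii nigeriensis were dosed orally at 15 mg/kg body wt for 5 days. Parasites were then isolated from blood by density-gradient centrifugation and saponin lysis. Glutathione-S-transferase (and heme oxygenase) activity is given as % inhibition.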

[28] = test system: Plasmodium yoelii; assay: (§5) In vivo antimalarial activity as pretreatment parasitemia in chloroquine-resistant Plasmodium yoelii nigerienses infected Swiss Albino mice (Mus musculus); range 1-2%; type: functional
[29] = test system: Plasmodium berghei; assay: In vivo resistance reversal at day 10 in chloroquine-resistant Plasmodium berghei infected Mastomys coucha at 10 mg/kg; range 20-22%; type: functional
[30] = test system: Plasmodium berghei; assay: Heme content in chloroquine-resistant Plasmodium berghei at 15 mg/kg for 10 days; type: functional
[31] = test system: Plasmodium yoelii; assay: In vivo antimalarial activity as pretreatment parasitaemia in chloroquine-resistant Plasmodium yoelii nigeriensis infected Swiss Albino mice (Mus musculus); range 1-2%; type: functional
[32] = test system: Plasmodium berghei; assay: In vivo resistance reversal at day 10 against chloroquine-resistant Plasmodium berghei infected Mastomys coucha at 10 mg/kg; range 20-22; type: functional
[33] = test system: Plasmodium berghei; assay: In vivo antimalarial activity as parasitemia at day 17 in chloroquine-resistant Plasmodium berghei infected Mastomys coucha treated to day 10; range 25-30%; type: functional
[34] = test system: Plasmodium yoelii; assay: Evaluated for the Heme oxygenase in chloroquine-resistant Plasmodium yoelii; type: functional
[35] = test system: Plasmodium berghei; assay: as §4; type: functional; remark: listed apart in the source
[36] = test system: Plasmodium yoelii; assay: Heme content after 10 days in chloroquine-resistant Plasmodium yoelii at 15 mg/kg; type: functional
[37] = test system: Plasmodium berghei; assay: as §4; type: functional; remark: listed apart in the source
[38] = test system: Plasmodium yoelii; assay: (§6) In vivo antimalarial activity as parasitemia at day 17 in chloroquine-resistant Plasmodium yoelii nigerienses infected Swiss Albino mice (Mus musculus) treated at day 10; No survivors; type: functional, organism-based
[39] = test system: Plasmodium yoelii nigeriensis; assay: In Vitro inhibition of Heme Oxygenase in Cell-free parasite Plasmodium yoelii at concentration 10 uM;NI denotes nil inhibition; type: functional; in short: as §2
[40] = test system: Plasmodium berghei; assay: as §4; type: functional; remark: listed apart in the source
[41] = test system: Plasmodium berghei; assay: Evaluated for the Heme oxygenase (Values are mean +/- SD of 4 separate observations. Specific activity in nmol/h/mg protein) in chloroquine-resistant Plasmodium berghei; type: functional
In short: (§7)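 Mastomys carrying CQ-resistant P. berghei were dosed orally at 15 mg/kg for 10 days. Untreated CQ-resistant and CQ-sensitive parasites served as reference samples. Parasites were isolated by density-gradient centrifugation and saponin lysis. Heme oxygenase was followed as bilirubin formation in the post-mitochondrial fraction and expressed as nmol/h/mg protein.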

[42] = test system: Plasmodium berghei; assay: Hemozoin formation in chloroquine-resistant Plasmodium berghei
[43] = test system: Plasmodium berghei; assay: In vivo resistance reversal at day 10 in chloroquine-resistant Plasmodium berghei infected Mastomys coucha at 10 mg/kg; range 20-22; type: functional
[44] = test system: Plasmodium berghei; assay: In vivo antimalarial activity as parasitemia at day 17 in-chloroquine-resistant Plasmodium berghei infected Mastomys coucha treated to day 10; No inhibition; type: functional, organism-based
[45] = test system: Plasmodium berghei; assay: Evaluated for the Heme oxygenase (Values are mean +/- SD of 4 separate observations. Specific activity in nmol/h/mg protein) in chloroquine-sensitive Plasmodium berghei; type: functional; in short: as §7
[46] = test system: Plasmodium yoelii; assay: In vivo antimalarial activity as parasitemia at days 6-10 in chloroquine-resistant Plasmodium yoelii nigerienses infected Swiss Albino mice (Mus musculus); range 70-80%; type: functional
[47] = test system: Plasmodium yoelii; assay: In vivo antimalarial activity as parasitemia at day 6 in chloroquine-resistant Plasmodium yoelii nigerienses infected Swiss Albino mice (Mus musculus); range 70-80%; type: functional
[48] = test system: Plasmodium yoelii; assay: In vivo resistance reversal in chloroquine-resistant Plasmodium yoelii nigeriensis infected Swiss Albino mice (Mus musculus); range is 1-2%; type: functional
[49] = test system: Plasmodium berghei; assay: In vivo antimalarial activity as parasitaemia at day 17 in chloroquine-resistant Plasmodium berghei infected Mastomys coucha treated to day 10; range >25-30%; type: functional
[50] = test system: Plasmodium berghei; assay: Evaluated for the Heme oxygenase (Values are mean +/- SD of 4 separate observations. Specific activity in nmol/h/mg protein) in chloroquine-resistant Plasmodium berghei which is treated with 15 mg/kg body weight of compound for 10 days; NA denotes no activity; type: functional, organism-based; design: dose 15 mg/kg; in short: as §7
[51] = test system: Plasmodium yoelii; assay: as §6; type: functional, organism-based; remark: listed apart in the source
[52] = test system: Plasmodium berghei; assay: In vivo antimalarial activity as parasitaemia at day 17 in chloroquine-resistant Plasmodium berghei infected Mastomys coucha treated to day 10; range 25-30%; type: functional
[53] = test system: Plasmodium yoelii; assay: as §5; type: functional; remark: listed apart in the source
[54] = test system: Plasmodium yoelii nigeriensis; assay: Hemozoin formation in chloroquine-resistant Plasmodium yoelii
[55] = test system: Plasmodium berghei; assay: Hemozoin formation in chloroquine-sensitive Plasmodium berghei
[56] = test system: Plasmodium yoelii; assay: In vivo antimalarial activity as MST of 1 week in chloroquine-resistant Plasmodium yoelii nigerienses infected Swiss Albino mice (Mus musculus) at 10 mg/kg chloroquine; type: functional
[57] = test system: Plasmodium yoelii; assay: In vivo antimalarial activity as survivors after 1 month in chloroquine-resistant Plasmodium yoelii nigeriensis infected Swiss Albino mice (Mus musculus) at 15 mg/kg combined with 10 mg/kg chloroquine; type: functional
[58] = test system: Plasmodium yoelii; assay: In vivo resistance reversal (control MST = 1 week) in chloroquine-resistant Plasmodium yoelii nigerienses infected Swiss Albino mice (Mus musculus); type: functional
[59] = test system: Plasmodium yoelii; assay: In vivo resistance reversal agent in chloroquine-resistant Plasmodium yoelii nigerienses infected Swiss Albino mice (Mus musculus). Parasitemia observed on day 6-10 of treatment in Group III NI denotes nil inhibition; type: functional, organism-based

Question: What does the source list for `CCN(CC)CCCN1CC/C(=C\c2ccc(OCc3ccccc3)cc2)C1`?
Answer: NI [1]: inactive; inhibition [2]: 24%; NI [3]: No inhibition; inhibition [4]: 28%; inhibition [5]: 64%; inhibition [6]: 37%; inhibition [7]: 69%; inhibition [8]: 63%

Question: Which results are given for `CCN(CC)CCCN1CC/C(=C\c2ccc(OC)cc2)C1`?
Answer: Parasites [9]: 17%; Mean survival time [10]: 1; Parasites [11]: 22%; Mean [12]: 71.1 pmol/mg; Mean [13]: 218 pmol/mg; Mean [14]: 344 pmol/mg; Parasites [15]: 80%; Mean [16]: 10.2 nM/h/mg; NI [17]: No inhibition; Mean [18]: 60.3 pmol/mg; Parasites [19]: 5%; NA [20]: inactive; Inhibition [21]: 100%; inhibition [4]: 48%; NI [22]: No inhibition; inhibition [5]: 87%; Mean [23]: 45.1 pmol/mg; Mean [24]: 109 pmol/mg; Parasites [25]: 22%; Mean [26]: 109 pmol/mg; inhibition [27]: 99%; inhibition [6]: 64%; Parasites [28]: 2%; Mean survival time [29]: 22 days; Mean [30]: 321 pmol/mg; Parasites [31]: 2%; Mean survival time [32]: 22 days; Parasites [33]: >30%; Mean [34]: 102 nM/h/mg; Parasites [35]: 5%; Mean [36]: 172 pmol/mg; Parasites [37]: 5%; NS [38]: No survivors; NI [39]: No inhibition; Parasites [40]: 5%; Mean [41]: 80.2 nM/h/mg; Mean [42]: 51.4 pmol/mg; inhibition [7]: 31%; Mean survival time [43]: 22 days; NI [44]: No inhibition; Mean [45]: 7.32 nM/h/mg; Parasites [46]: 80%; Parasites [47]: 80%; Parasites [48]: 2%; Parasites [49]: >30%; NA [50]: inactive; inhibition [8]: 21%; NS [51]: No survivors; Parasites [52]: >30%; Parasites [53]: 2%; Mean [54]: 43.3 pmol/mg; Mean [55]: 101 pmol/mg; Mean survival time [56]: 1; Mean survival time [57]: > 1 month; Mean survival time [58]: 1; NI [59]: No inhibition
